Results taken from ChEMBL document CHEMBL1122445, “Novel fluorinated antifolates. Enzyme inhibition and cytotoxicity studies on 2'- and 3'-fluoroaminopterin” (J Med Chem, 1983).

Key:
Dihydrofolate reductase [1] = target: Dihydrofolate reductase (Lactobacillus casei, UniProt P00381); experiment: Inhibition of dihydrofolate reductase in Lactobacillus casei; design: species or system Lacticaseibacillus casei; conditions: read-out: I50
Procedure, shortened: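 L. casei DHFR purified to homogeneity from an MTX-resistant overproducer strain, with enzyme level (4–5 × 10^-9 M) set by MTX titration. […] Rates were taken from the linear 0.5–2 min region. I50 is the concentration halving the rate; Ki is from the Cha equation, correcting for inhibitor depletion.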

Dihydrofolate reductase [2] = target: T1, Dihydrofolate reductase (Escherichia coli, UniProt P0ABQ4); experiment: Inhibition of dihydrofolate reductase in Escherichia coli; conditions: read-out: I50
T1 sequence (P0ABQ4 whole entry): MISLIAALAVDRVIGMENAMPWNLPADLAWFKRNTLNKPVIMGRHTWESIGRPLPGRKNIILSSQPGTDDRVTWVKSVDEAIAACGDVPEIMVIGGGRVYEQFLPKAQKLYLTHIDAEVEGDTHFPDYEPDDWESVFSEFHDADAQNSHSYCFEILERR
Procedure, shortened: (§1)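 E. coli MB 1428 MTX-resistant overproducer DHFR purified to homogeneity by MTX affinity chromatography; spectrophotometric assay at pH 7.2 with 40 μM NADPH and 44 μM dihydrofolate (Km 0.44 μM); enzyme 4 to 5×10^-9 M, titrated with MTX. Rates taken over linear 0.5–2 min (<10% substrate used). I50 = half of control rate; Ki from I50 via Cha equation corrected for enzyme-bound inhibitor.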

Dihydrofolate reductase [3] = target: T2, Dihydrofolate reductase (Homo sapiens, UniProt P00374); experiment: Inhibition of dihydrofolate reductase in HeLa cells; assay type: cell-based; conditions: read-out: I50
T2 sequence (P00374 whole entry): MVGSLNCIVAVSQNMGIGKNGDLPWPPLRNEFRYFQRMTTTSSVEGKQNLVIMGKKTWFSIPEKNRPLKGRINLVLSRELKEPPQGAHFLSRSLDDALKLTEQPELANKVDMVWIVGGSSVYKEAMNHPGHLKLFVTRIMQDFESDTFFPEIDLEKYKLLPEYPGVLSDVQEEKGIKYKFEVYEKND

Escherichia coli = experiment: Inhibition constant (Ki) was determined in Escherichia coli; assay type: functional; procedure, shortened: as §1
HuTu80 = experiment: Inhibition of growth (cytotoxicity) of HuTu 80 cell line in vitro; assay type: functional, cell-based; conditions: Homo sapiens
Procedure, shortened: (§2)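 About 1 × 10^5 L1210 or HuTu 80 cells in 1 mL of their original medium with inhibitor, 37 °C for 72 h; counted by Coulter counter (10- to 20-fold growth in controls). EC50 = concentration reducing growth 50% versus inhibitor-free controls.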

Lacticaseibacillus casei = experiment: Inhibition constant (Ki) was determined in Lactobacillus casei; assay type: functional
L1210 = experiment: Inhibition of growth (cytotoxicity) of L1210 cell line in vitro; assay type: functional, cell-based; conditions: Mus musculus; procedure, shortened: as §2

Sequence of Dihydrofolate reductase (Lactobacillus casei, UniProt P00381) (P00381 whole entry): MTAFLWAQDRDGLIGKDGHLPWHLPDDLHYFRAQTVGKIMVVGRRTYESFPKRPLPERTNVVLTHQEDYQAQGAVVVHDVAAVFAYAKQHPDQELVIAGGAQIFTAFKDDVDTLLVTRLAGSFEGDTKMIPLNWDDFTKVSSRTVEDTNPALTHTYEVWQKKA

Compound	IC50 (Dihydrofolate reductase [1]) [nM]	IC50 (Dihydrofolate reductase [2]) [nM]	IC50 (Dihydrofolate reductase [3]) [nM]	Ki (Escherichia coli) [nM]	EC50 (HuTu80) [nM]	Ki (Lacticaseibacillus casei) [nM]	EC50 (L1210) [nM]
Nc1nc(N)c2nc(CNc3ccc(C(=O)NC(CCC(=O)O)C(=O)O)cc3F)cnc2n1 (configuration not stated)	3.5	5	19	0.03	2.3	0.06	1
Nc1nc(N)c2nc(CNc3ccc(C(=O)NC(CCC(=O)O)C(=O)O)c(F)c3)cnc2n1 (configuration not stated)	4.7	10	27	0.08	4.8	0.095	2.3
Nc1nc(N)c2nc(CNc3ccc(C(=O)N[C@@H](CCC(=O)O)C(=O)O)cc3)cnc2n1 [AMINOPTERIN]	5	11	–	0.09	4.7	0.11	1.8
CN(Cc1cnc2nc(N)nc(N)c2n1)c1ccc(C(=O)N[C@@H](CCC(=O)O)C(=O)O)cc1 [METHOTREXATE]	–	–	–	–	4.5	–	3.2
